ChEMBL document CHEMBL1129642, “Design, synthesis, and evaluation of 2 beta-alkenyl penam sulfone acids as inhibitors of beta-lactamases” (J Med Chem, 1996)

Columns and labels:
Bacillus licheniformis = assay: Compound was tested for inhibition of Bacillus licheniformis 749/C, class A of beta-Lactamases.; format: functional, organism-based
Pseudomonas aeruginosa [1] = assay: Compound was tested for inhibition of Pseudomonas aeruginosa 18SH in combination with Ceftriaxone; format: functional
Summary of the method: (§1)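 MICs determined by serial 2-fold dilution in Mueller-Hinton broth with an inoculum of approximately 10⁵ cfu/mL. The test compound was combined with ceftriaxone.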

Citrobacter freundii [2] = assay: Compound was tested for inhibition of Citrobacter freundii 1928 in combination with Ceftriaxone; format: functional; summary of the method: as §1
[3] = (§2) Compound was tested for inhibition of TEM-1, class A of beta-lactamases.; format: functional, Escherichia coli
[4] = (§3) Compound was tested for inhibition of pTEM-4 from Escherichia coli in combination with Ceftriaxone; format: functional; summary of the method: as §1
[5] = (§4) Compound was tested for inhibition of pTEM-3 from Escherichia coli in combination with Ceftriaxone; format: functional; summary of the method: as §1
Enterobacter cloacae [6] = assay: (§5) Compound was tested for inhibition of Ent. cloacae 908R in combination with Ceftriaxone; format: functional; summary of the method: as §1
[7] = (§6) Compound was tested for inhibition of TEM-3, class A of beta-lactamases.; format: functional, Escherichia coli
Pseudomonas aeruginosa [8] = assay: Compound was tested for inhibition of Pseudomonas aeruginosa 18SH in combination with Ceftriaxone (expressed in MIC).; format: functional, organism-based; summary of the method: as §1
[9] = as §2; set-up: species or system Escherichia coli
[10] = Compound was tested for inhibition of pTEM-3 from Escherichia coli in combination with Ceftriaxone (expressed in MIC).; summary of the method: as §1
Beta-lactamase [11] = biological target: Beta-lactamase (Escherichia coli K-12, UniProt P00811); assay: Compound was tested for inhibition of Escherichia coli AmpC, class C of Beta-lactamase
Enterobacter cloacae [12] = assay: Compound was tested for inhibition of Ent. cloacae 908R in combination with Ceftriaxone (expressed in MIC).; format: functional, organism-based; summary of the method: as §1
[13] = Compound was tested for inhibition of pTEM-4 from Escherichia coli in combination with Ceftriaxone; NA = Not active; summary of the method: as §1
Beta-lactamase [14] = biological target: T1, Beta-lactamase (Pseudomonas aeruginosa (strain ATCC 15692 / PAO1 / 1C / PRS 101 / LMG12228), UniProt P24735); assay: Compound was tested for inhibition of Pseudomonas aeruginosa 18SH, class C of Beta-lactamase
Beta-lactamase [15] = biological target: T2, Beta-lactamase (Bacillus licheniformis, UniProt P00808); assay: Compound was tested for inhibition of Bacillus licheniformis 749/C, class A of Beta-lactamase
[16] = as §6; set-up: species or system Escherichia coli
Citrobacter freundii [17] = assay: (§7) Compound was tested for inhibition of Citrobacter freundii 1928 in combination with Ceftriaxone (expressed in MIC).; format: functional, organism-based; summary of the method: as §1
Enterobacter cloacae [18] = assay: as §5; format: functional, organism-based; summary of the method: as §1
Escherichia coli [19] = assay: as §3; summary of the method: as §1
[20] = Compound was tested for inhibition of Penicillin-binding protein 2x from Streptococcus pneumoniae
Summary of the method: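 S. pneumoniae PBP 2x was assayed as recombinant soluble protein. IC₅₀ values are reported in µM.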

Beta-lactamase [21] = biological target: Beta-lactamase (Citrobacter freundii, UniProt P05193); assay: Compound was tested for inhibition of Citrobacter freundii 1928, class C of Beta-lactamase
Escherichia coli [22] = assay: as §4; summary of the method: as §1
[23] = biological target: T3, Penicillin-binding protein 1B (Escherichia coli K-12, UniProt P02919); assay: Compound was tested for inhibition of Penicillin-binding protein 1b from Escherichia coli.
T3 sequence (P02919 whole entry): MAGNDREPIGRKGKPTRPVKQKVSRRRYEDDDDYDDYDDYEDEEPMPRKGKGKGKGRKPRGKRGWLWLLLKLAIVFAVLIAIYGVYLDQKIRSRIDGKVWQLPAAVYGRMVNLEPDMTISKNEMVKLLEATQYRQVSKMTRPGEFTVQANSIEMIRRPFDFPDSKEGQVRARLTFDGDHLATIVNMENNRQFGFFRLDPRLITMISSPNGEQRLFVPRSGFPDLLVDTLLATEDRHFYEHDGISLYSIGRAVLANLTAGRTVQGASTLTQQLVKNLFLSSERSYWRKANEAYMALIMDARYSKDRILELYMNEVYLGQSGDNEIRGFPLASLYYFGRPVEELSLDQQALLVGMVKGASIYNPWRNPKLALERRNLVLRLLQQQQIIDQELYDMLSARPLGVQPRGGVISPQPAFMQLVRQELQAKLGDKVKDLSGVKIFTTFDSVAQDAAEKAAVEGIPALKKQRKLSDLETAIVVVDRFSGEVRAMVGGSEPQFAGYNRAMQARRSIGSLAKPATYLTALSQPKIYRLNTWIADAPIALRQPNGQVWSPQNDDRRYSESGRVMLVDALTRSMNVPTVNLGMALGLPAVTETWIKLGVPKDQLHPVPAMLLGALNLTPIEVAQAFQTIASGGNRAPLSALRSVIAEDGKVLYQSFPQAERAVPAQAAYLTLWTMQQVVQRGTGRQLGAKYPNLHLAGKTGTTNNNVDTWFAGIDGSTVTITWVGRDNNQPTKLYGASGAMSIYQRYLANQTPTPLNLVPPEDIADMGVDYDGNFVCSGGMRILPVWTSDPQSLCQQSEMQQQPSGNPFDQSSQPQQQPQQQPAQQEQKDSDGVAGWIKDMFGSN
Summary of the method: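 Penicillin binding was assayed on membrane fragments from E. coli W3110 or S. aureus Schoch, using ¹⁴C-labeled benzylpenicillin as the probe. IC₅₀ values are reported in µM.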

[24] = biological target: Metallo-beta-lactamase type 2 (Bacteroides fragilis, UniProt P25910); assay: Compound was tested for inhibition of Beta-lactamase from Bacteroides fragilis BF 101
Citrobacter freundii [25] = assay: Compound was tested for the half saturation constant derived from concentration dependence studies in Citrobacter freundii; format: functional
Summary of the method: (§8)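 Purified β-lactamases (C. freundii 1928, E. coli SNO3, TEM-3, SHV-2) reacted with inhibitor. K_S is the half-saturation constant for forming the acyl-enzyme complex, taken from the concentration dependence of that reaction. It was obtained together with the acylation rate k_on and the acyl-enzyme breakdown rate k_off, using previously published kinetic methods.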

Beta-lactamase TEM [26] = biological target: T4, Beta-lactamase TEM (Escherichia coli, UniProt P62593); assay: Compound was tested for inhibition of Beta-lactamase from RTEM-1
[27] = biological target: Penicillin-binding protein 2b (Staphylococcus aureus, UniProt Q9XDB3); assay: Compound was tested for inhibition of Penicillin-binding protein 3 from Staphylococcus aureus (Schoch).
Summary of the method: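 Competition for penicillin binding measured on S. aureus Schoch membrane fragments with 14C-labelled benzylpenicillin as the probe. The value is the IC50 (µM) for the PBP 3 band.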

Beta-lactamase L1 = Beta-lactamase L1 (Stenotrophomonas maltophilia, UniProt P52700); assay: Compound was tested for inhibition of Beta-lactamase from Xanthomonas maltophila 328
Beta-lactamase SHV-1 = Beta-lactamase SHV-1 (Escherichia coli, UniProt P0AD63); assay: Compound was tested for inhibition of Beta-lactamase from SHV-2
Beta-lactamase OXA-1 = Beta-lactamase OXA-1 (Escherichia coli, UniProt P13661); assay: Compound was tested for inhibition of Beta-lactamase from OXA-1
Beta-lactamase [28] = biological target: T1, Beta-lactamase; assay: Compound was tested for inhibition of Beta-lactamase from Pseudomonas aeruginosa MK-1184
Beta-lactamase [29] = biological target: T1, Beta-lactamase; assay: Compound was tested for inhibition of Beta-lactamase from Pseudomonas aeruginosa GN10362
Beta-lactamase [30] = biological target: T2, Beta-lactamase; assay: Compound was tested for inhibition of Beta-lactamase from Bacillus licheniformis 749/C
Beta-lactamase pse-1 = Beta-lactamase pse-1 (Escherichia coli, UniProt Q2V0Y6); assay: Compound was tested for inhibition of Beta-lactamase from PSE-1
Citrobacter freundii [31] = assay: as §7; format: functional, organism-based; remark: listed apart in the source
Escherichia coli [32] = assay: Compound was tested for the half saturation constant derived from concentration dependence studies in Escherichia coli SHV-2.; format: functional; summary of the method: as §8
Escherichia coli [33] = assay: Compound was tested for the half saturation constant derived from concentration dependence studies in Escherichia coli TEM-3.; format: functional; summary of the method: as §8
Beta-lactamase TEM [34] = biological target: T4, Beta-lactamase TEM; assay: Compound was tested for inhibition of Beta-lactamase from RTEM-2
Escherichia coli [35] = assay: Compound was tested for the half saturation constant derived from concentration dependence studies in Escherichia coli SNO3.; format: functional; summary of the method: as §8
Beta-lactamase [36] = biological target: Beta-lactamase (Staphylococcus aureus, UniProt P00807); assay: Compound was tested for inhibition of Beta-lactamase from Staphylococcus aureus PCI
[37] = biological target: PBP3 from Escherichia coli (K-12) (Escherichia coli, UniProt P0AD68); assay: Compound was tested for inhibition of Penicillin-binding protein 3 from Escherichia coli.
PBP3 from Escherichia coli (K-12), sequence (P0AD68 whole entry, looked up): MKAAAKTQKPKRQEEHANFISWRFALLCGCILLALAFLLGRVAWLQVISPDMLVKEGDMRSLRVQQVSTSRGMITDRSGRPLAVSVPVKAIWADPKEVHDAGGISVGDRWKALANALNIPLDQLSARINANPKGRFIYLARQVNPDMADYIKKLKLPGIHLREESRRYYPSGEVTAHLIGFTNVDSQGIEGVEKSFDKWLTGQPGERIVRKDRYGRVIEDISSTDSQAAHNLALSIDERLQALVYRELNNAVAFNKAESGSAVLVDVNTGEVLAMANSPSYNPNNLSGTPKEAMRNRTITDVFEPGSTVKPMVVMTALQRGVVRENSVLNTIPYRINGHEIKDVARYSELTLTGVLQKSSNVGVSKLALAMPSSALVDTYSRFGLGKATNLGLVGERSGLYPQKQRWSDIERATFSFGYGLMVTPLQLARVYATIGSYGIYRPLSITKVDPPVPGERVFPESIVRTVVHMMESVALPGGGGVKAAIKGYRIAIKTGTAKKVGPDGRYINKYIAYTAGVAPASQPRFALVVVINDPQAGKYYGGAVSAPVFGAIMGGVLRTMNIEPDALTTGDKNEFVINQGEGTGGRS

T1 sequence (P24735 whole entry): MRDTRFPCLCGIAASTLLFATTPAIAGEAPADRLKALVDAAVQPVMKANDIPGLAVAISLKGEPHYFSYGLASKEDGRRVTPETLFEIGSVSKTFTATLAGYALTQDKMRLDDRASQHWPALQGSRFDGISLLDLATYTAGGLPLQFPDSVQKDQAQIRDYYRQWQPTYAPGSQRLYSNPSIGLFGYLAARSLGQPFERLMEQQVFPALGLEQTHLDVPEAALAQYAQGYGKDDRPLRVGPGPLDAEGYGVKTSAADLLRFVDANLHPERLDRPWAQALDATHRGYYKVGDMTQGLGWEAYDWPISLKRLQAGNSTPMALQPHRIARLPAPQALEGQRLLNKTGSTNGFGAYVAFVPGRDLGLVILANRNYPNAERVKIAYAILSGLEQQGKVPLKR
T2 sequence (P00808 whole entry): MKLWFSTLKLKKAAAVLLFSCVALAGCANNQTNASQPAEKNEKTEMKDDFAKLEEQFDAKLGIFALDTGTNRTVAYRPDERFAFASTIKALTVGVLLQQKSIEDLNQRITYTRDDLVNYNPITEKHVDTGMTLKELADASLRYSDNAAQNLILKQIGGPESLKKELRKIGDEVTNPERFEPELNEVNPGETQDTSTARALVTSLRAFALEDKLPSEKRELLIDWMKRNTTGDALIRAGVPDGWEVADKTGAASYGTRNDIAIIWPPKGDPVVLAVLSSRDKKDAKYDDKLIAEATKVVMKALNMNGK
T4 sequence (P62593 whole entry): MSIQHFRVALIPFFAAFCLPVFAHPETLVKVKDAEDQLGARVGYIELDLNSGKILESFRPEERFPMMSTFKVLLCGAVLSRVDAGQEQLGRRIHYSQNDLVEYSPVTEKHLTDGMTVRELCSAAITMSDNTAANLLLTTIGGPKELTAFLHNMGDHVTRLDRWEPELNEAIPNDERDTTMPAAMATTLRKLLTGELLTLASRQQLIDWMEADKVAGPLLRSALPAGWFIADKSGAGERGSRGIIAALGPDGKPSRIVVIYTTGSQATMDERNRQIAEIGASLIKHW
Beta-lactamase (Escherichia coli K-12, UniProt P00811), sequence (P00811 whole entry): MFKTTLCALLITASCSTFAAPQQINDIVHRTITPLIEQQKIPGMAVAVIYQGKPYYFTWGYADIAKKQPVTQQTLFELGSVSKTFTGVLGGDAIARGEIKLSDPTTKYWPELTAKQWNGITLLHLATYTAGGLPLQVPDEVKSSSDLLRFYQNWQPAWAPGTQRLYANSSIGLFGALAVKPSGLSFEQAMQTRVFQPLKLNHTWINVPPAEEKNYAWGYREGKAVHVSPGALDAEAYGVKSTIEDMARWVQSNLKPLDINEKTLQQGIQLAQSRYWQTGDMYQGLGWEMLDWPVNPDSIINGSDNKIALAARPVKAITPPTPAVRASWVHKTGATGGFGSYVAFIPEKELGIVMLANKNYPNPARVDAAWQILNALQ
Metallo-beta-lactamase type 2, sequence (P25910 whole entry): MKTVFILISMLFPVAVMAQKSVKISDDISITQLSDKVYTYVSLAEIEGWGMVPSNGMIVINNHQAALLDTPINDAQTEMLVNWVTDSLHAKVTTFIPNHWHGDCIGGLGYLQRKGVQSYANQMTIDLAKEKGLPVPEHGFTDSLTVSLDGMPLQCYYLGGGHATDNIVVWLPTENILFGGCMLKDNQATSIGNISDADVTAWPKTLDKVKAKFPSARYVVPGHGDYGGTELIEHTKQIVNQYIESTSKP
Beta-lactamase pse-1, sequence (Q2V0Y6 whole entry): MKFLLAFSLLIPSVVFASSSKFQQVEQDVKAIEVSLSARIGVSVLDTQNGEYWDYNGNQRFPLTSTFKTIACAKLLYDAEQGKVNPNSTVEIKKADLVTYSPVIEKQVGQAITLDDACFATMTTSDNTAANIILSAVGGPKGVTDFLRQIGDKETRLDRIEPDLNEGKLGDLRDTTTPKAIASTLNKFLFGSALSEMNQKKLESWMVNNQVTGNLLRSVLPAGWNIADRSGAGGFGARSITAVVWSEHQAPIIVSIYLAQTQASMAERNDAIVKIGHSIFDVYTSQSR
Beta-lactamase (Citrobacter freundii, UniProt P05193), sequence (P05193 whole entry): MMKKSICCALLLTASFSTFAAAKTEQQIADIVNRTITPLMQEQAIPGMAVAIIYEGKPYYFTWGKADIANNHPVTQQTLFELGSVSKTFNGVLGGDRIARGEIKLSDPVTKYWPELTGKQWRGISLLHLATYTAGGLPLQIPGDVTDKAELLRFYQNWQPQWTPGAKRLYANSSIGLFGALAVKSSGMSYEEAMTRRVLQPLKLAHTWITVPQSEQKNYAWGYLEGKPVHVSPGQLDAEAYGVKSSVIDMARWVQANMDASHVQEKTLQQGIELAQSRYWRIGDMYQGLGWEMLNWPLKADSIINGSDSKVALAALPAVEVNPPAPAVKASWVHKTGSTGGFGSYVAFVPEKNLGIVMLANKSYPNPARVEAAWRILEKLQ
Beta-lactamase SHV-1, sequence (P0AD63 22-286 limits assumed): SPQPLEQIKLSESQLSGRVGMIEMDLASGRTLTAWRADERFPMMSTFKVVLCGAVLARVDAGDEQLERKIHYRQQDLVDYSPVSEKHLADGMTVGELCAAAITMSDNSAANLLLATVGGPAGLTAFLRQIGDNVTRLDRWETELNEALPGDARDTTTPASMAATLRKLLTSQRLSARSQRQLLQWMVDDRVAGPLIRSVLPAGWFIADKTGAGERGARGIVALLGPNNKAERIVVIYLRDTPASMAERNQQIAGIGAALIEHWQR
Beta-lactamase L1, sequence (P52700 whole entry): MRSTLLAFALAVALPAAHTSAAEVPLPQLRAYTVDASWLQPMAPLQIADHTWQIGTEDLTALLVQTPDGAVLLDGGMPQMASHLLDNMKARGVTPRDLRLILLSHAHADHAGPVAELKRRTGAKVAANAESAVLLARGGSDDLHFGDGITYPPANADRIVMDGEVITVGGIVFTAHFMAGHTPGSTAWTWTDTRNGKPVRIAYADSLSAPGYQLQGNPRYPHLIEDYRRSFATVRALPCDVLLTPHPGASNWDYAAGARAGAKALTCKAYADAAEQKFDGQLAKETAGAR
Beta-lactamase OXA-1, sequence (P13661 whole entry): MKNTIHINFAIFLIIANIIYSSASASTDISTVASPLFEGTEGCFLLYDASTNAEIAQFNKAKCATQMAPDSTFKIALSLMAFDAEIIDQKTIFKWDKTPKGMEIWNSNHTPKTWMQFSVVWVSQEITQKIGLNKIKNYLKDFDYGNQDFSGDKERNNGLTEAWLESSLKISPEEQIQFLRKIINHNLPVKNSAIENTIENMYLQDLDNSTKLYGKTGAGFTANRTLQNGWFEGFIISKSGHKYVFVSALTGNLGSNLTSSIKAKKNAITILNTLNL

Row | SMILES | IC50 (Bacillus licheniformis) | MIC (Pseudomonas aeruginosa [1]) | MIC (Citrobacter freundii [2]) | IC50 [3] | MIC [4] | MIC [5] | MIC (Enterobacter cloacae [6]) | IC50 [7] | also measured
1 | CON(C)C(=O)/C=C\[C@@]1(C)[C@H](C(=O)[O-])N2C(=O)C[C@H]2S1(=O)=O.[Na+] | 4.4 µM | > 16 µg/mL | 8 µg/mL | 12 µM | 2 µg/mL | 0.5 µg/mL | 16 µg/mL | 0.18 µM | 
2 | CCOC(=O)/C=C\[C@@]1(C)[C@H](C(=O)O)N2C(=O)C[C@H]2S1(=O)=O |  |  |  |  |  |  |  |  | MIC (Pseudomonas aeruginosa [8]): > 16 µg/mL; IC50 [9]: 14 µM; MIC [10]: < 0.25 µg/mL; IC50 (Beta-lactamase [11]): 61 µM; MIC (Enterobacter cloacae [12]): 8 µg/mL; MIC [13]: Not Active; IC50 (Beta-lactamase [14]): 15 µM; IC50 (Beta-lactamase [15]): 2.9 µM; IC50 [16]: 0.46 µM; MIC (Citrobacter freundii [17]): 4 µg/mL
3 | C[C@]1(/C=C\Cl)[C@H](C(=O)[O-])N2C(=O)C[C@H]2S1(=O)=O.[Na+] | 6.6 µM | 4 µg/mL | 4 µg/mL | 5.6 µM | 1 µg/mL | 0.25 µg/mL | 4 µg/mL | 0.06 µM | 
4 | C[C@]1(/C=C/c2cncs2)[C@H](C(=O)O)N2C(=O)C[C@H]2S1(=O)=O |  | 16 µg/mL | 8 µg/mL |  |  |  | > 16 µg/mL |  | IC50 [9]: 8.5 µM; MIC (Escherichia coli [19]): 4 µg/mL; IC50 (Beta-lactamase [11]): 45 µM; IC50 (Beta-lactamase [14]): 0.54 µM; IC50 [20]: 50 µM; IC50 (Beta-lactamase [21]): 1.3 µM; IC50 (Beta-lactamase [15]): 5.4 µM; MIC (Escherichia coli [22]): 1 µg/mL; IC50 [16]: 0.16 µM; IC50 [23]: > 10000 µM
5 | C[C@]1(C=CC#N)[C@H](C(=O)O)N2C(=O)C[C@H]2S1(=O)=O [Ro-481220] | 0.32 µM |  |  |  |  |  |  |  | IC50 [24]: 200 µM; Ks (Citrobacter freundii [25]): 125 µM; MIC (Pseudomonas aeruginosa [8]): 4 µg/mL; IC50 (Beta-lactamase TEM [26]): 1.07 µM; IC50 [27]: 170 µM; IC50 (Beta-lactamase L1): 24 µM; IC50 (Beta-lactamase SHV-1): 0.54 µM; IC50 (Beta-lactamase OXA-1): 0.1 µM; IC50 (Beta-lactamase [28]): 1.97 µM; MIC (Enterobacter cloacae [12]): 1 µg/mL; IC50 (Beta-lactamase [29]): 0.86 µM; IC50 (Beta-lactamase [30]): 0.32 µM; IC50 (Beta-lactamase pse-1): 0.09 µM; MIC (Citrobacter freundii [31]): 1 µg/mL; Ks (Escherichia coli [32]): 2.3 µM; Ks (Escherichia coli [33]): 0.56 µM; IC50 (Beta-lactamase TEM [34]): 0.98 µM; Ks (Escherichia coli [35]): 377 µM; IC50 (Beta-lactamase [36]): 0.25 µM; IC50 [37]: > 340 µM

More lines, in order of falling MIC (Pseudomonas aeruginosa [1]), values ahead:

Row | IC50 (Bacillus licheniformis) | MIC (Pseudomonas aeruginosa [1]) | MIC (Citrobacter freundii [2]) | IC50 [3] | MIC [4] | MIC [5] | MIC (Enterobacter cloacae [6]) | IC50 [7] | SMILES | also measured
6 | 3.6 µM | 16 µg/mL | 8 µg/mL | 6.5 µM | 2 µg/mL | 0.5 µg/mL | 8 µg/mL | 0.6 µM | C[C@]1(C=CCO)[C@H](C(=O)[O-])N2C(=O)C[C@H]2S1(=O)=O.[Na+] | 
7 | 6.5 µM | 8 µg/mL | 4 µg/mL | 9.1 µM | 4 µg/mL | 1 µg/mL |  | 0.76 µM | C[C@]1(/C=C/COC(N)=O)[C@H](C(=O)O)N2C(=O)C[C@H]2S1(=O)=O | MIC (Enterobacter cloacae [18]): 8 µg/mL
8 | 3.4 µM | 4 µg/mL | 2 µg/mL | 1.2 µM | 2 µg/mL | 0.25 µg/mL | 4 µg/mL | 0.13 µM | C[C@]1(/C=C\C(N)=O)[C@H](C(=O)O)N2C(=O)C[C@H]2S1(=O)=O | 
